Test results published in ChEMBL document CHEMBL3596178, “Synthesis and biological evaluation of curcumin derivatives containing NSAIDs for their anti-inflammatory activity” (Bioorg Med Chem Lett, 2015).
Calls of active or inactive are those of the source. The rule behind the calls is not given here.

Key:
RAW264.7 = assay: Inhibition of TPA-induced cell proliferation of mouse RAW264.7 cells; type: functional, cell-based
Method in brief: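 RAW 264.7 macrophages; proliferation measured by MTT assay. IC50 reported as mean±SD of three independent experiments.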

Mus musculus [1] = assay: Anti-inflammatory activity in BALB/c mouse assessed as reduction in TPA-induced ear edema by measuring weight of ear punches at 0.75 uM applied topically 6 mins before to TPA treatment; type: functional
Method in brief: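 Female BALB/c mice; TPA applied topically to ears, test agents applied topically 6 min before TPA. Edema read as weight of 6 mm diameter ear punch biopsies. Screening concentration 0.75 µM.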

Mus musculus [2] = assay: Anti-inflammatory activity in BALB/c mouse model of TPA-induced ear edema assessed as reduction in TNFalpha levels at 0.75 uM applied topically 6 mins before to TPA treatment by immunohistochemistry; type: functional, organism-based
Mus musculus [3] = assay: Anti-inflammatory activity in BALB/c mouse model of TPA-induced ear edema assessed as reduction in phosphorylated p65 level at 0.75 uM applied topically 6 mins before to TPA treatment by immunohistochemistry; type: functional, organism-based
Method in brief: (§1)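 TPA-induced ear edema in BALB/c mice, agents applied topically before TPA. Ear tissue examined immunohistochemically with a nonphosphorylated p65 antibody and an anti-phospho-Ser536 p65 antibody.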

Mus musculus [4] = assay: Anti-inflammatory activity in BALB/c mouse model of TPA-induced ear edema assessed as reduction in IKK activity level at 0.75 uM applied topically 6 mins before to TPA treatment by immunohistochemistry; type: functional, organism-based
Mus musculus [5] = assay: Anti-inflammatory activity in BALB/c mouse model of TPA-induced ear edema assessed as reduction in Ikappa-Balpha phosphorylation level at 0.75 uM applied topically 6 mins before to TPA treatment by immunohistochemistry; type: functional, organism-based
Method in brief: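 TPA-induced ear edema in BALB/c mice, agents applied topically before TPA. Ear tissue examined immunohistochemically with an anti-phospho-Ser36 IκBα antibody and a nonphosphorylated IκB antibody.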

Mus musculus [6] = assay: Anti-inflammatory activity in BALB/c mouse model of TPA-induced ear edema assessed as reduction in inflammatory cells infiltration at 0.75 uM applied topically 6 mins before to TPA treatment by H and E staining method; type: functional, organism-based
Method in brief: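 Female BALB/c mouse ears pretreated topically with agents or acetone (control), then TPA applied topically. Ear sections stained with H&E and assessed histologically for epidermal hyperkeratosis, stratum corneum thickening and inflammatory cell infiltration.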

Mus musculus [7] = assay: Anti-inflammatory activity in BALB/c mouse model of TPA-induced ear edema assessed as reduction in IL-1beta levels at 0.75 uM applied topically 6 mins before to TPA treatment by immunohistochemistry; type: functional, organism-based
Mus musculus [8] = assay: Anti-inflammatory activity in BALB/c mouse model of TPA-induced ear edema assessed as reduction in IL-6 levels at 0.75 uM applied topically 6 mins before to TPA treatment by immunohistochemistry; type: functional, organism-based
Mus musculus [9] = assay: Anti-inflammatory activity in BALB/c mouse model of TPA-induced ear edema assessed as reduction in p65 nuclear translocation at 0.75 uM applied topically 6 mins before to TPA treatment by immunohistochemistry; type: functional, organism-based; method in brief: as §1

| SMILES | IC50 (RAW264.7) | inhibition (INH) (Mus musculus [1]) | further results |
| --- | --- | --- | --- |
| COc1cc(/C=C/C(=O)CC(=O)/C=C/c2ccc(OC(=O)c3cc(-c4ccc(F)cc4F)ccc3O)c(OC)c2)ccc1O | 12.9 µM | 10% | – |
| CCc1cccc2c3c([nH]c12)C(CC)(CC(=O)Oc1ccc(/C=C/C(=O)CC(=O)/C=C/c2ccc(OC(=O)CC4(CC)OCCc5c4[nH]c4c(CC)cccc54)c(OC)c2)cc1OC)OCC3 (stereo unspecified) | > 30 µM | – | – |
| COc1cc(/C=C/C(=O)CC(=O)/C=C/c2ccc(OC(=O)c3ccccc3Nc3cccc(C(F)(F)F)c3)c(OC)c2)ccc1O | 5.54 µM | 90% | – |
| COc1cc(/C=C/C(=O)CC(=O)/C=C/c2ccc(OC(=O)c3ccccc3OC(=O)c3ccccc3O)c(OC)c2)ccc1OC(=O)c1ccccc1OC(=O)c1ccccc1O | > 30 µM | 93.3% | inhibition (Mus musculus [2]): Active; inhibition (Mus musculus [3]): Active; inhibition (Mus musculus [4]): Active; inhibition (Mus musculus [5]): Active; inhibition (Mus musculus [6]): Active |
| COc1cc(/C=C/C(=O)CC(=O)/C=C/c2ccc(OC(=O)C(C)c3ccc(CC(C)C)cc3)c(OC)c2)ccc1O (stereo unspecified) | > 30 µM | 91.8% | – |
| O=C(Oc1ccccc1C(=O)O)c1ccccc1O | – | – | inhibition (Mus musculus [6]): Active |
| COc1cc(/C=C/C(=O)CC(=O)/C=C/c2ccc(OC(=O)C(C)c3cccc(C(=O)c4ccccc4)c3)c(OC)c2)ccc1O (stereo unspecified) | 8.98 µM | 68.8% | – |
| COc1cc(/C=C/C(=O)CC(=O)/C=C/c2ccc(OC(=O)c3ccccc3OC(C)=O)c(OC)c2)ccc1O | > 30 µM | 10% | – |
| COc1cc(/C=C/C(=O)CC(=O)/C=C/c2ccc(OC(=O)CCc3nc(-c4ccccc4)c(-c4ccccc4)o3)c(OC)c2)ccc1O | 19.3 µM | 75% | – |
| COc1cc(/C=C/C(=O)CC(=O)/C=C/c2ccc(OC(=O)c3ccccc3O)c(OC)c2)ccc1OC(=O)c1ccccc1O | 6.11 µM | 38.5% | – |
| COc1cc(/C=C/C(=O)CC(=O)/C=C/c2ccc(OC(=O)c3ccccc3OC(=O)c3ccccc3O)c(OC)c2)ccc1O | > 30 µM | 10% | – |
| COc1cc(/C=C/C(=O)CC(=O)/C=C/c2ccc(OC(=O)Cc3ccccc3Nc3c(Cl)cccc3Cl)c(OC)c2)ccc1OC(=O)Cc1ccccc1Nc1c(Cl)cccc1Cl | > 30 µM | 10% | – |
| COc1ccc2cc([C@@H](C)C(=O)Oc3ccc(/C=C/C(=O)CC(=O)/C=C/c4ccc(OC(=O)[C@H](C)c5ccc6cc(OC)ccc6c5)c(OC)c4)cc3OC)ccc2c1 | > 30 µM | 10% | – |
| COc1cc(/C=C/C(=O)CC(=O)/C=C/c2ccc(OC(=O)c3ccccc3Nc3cccc(C)c3C)c(OC)c2)ccc1O | 28 µM | 78% | – |
| O=C(O)c1ccccc1O | – | – | inhibition (Mus musculus [6]): Active |
| CCc1cccc2c3c([nH]c12)C(CC)(CC(=O)Oc1ccc(/C=C/C(=O)CC(=O)/C=C/c2ccc(O)c(OC)c2)cc1OC)OCC3 (stereo unspecified) | 25.3 µM | 10% | – |
| COc1ccc2cc(C(C)C(=O)Oc3ccc(/C=C/C(=O)CC(=O)/C=C/c4ccc(O)c(OC)c4)cc3OC)ccc2c1 (single isomer, unassigned) | 18.7 µM | 87.8% | – |
| COc1cc(/C=C/C(=O)CC(=O)/C=C/c2ccc(OC(=O)c3ccccc3Nc3cccc(Cl)c3C)c(OC)c2)ccc1OC(=O)c1ccccc1Nc1cccc(Cl)c1C | 28 µM | 10% | – |
| COc1ccc2c(c1)c(CC(=O)Oc1ccc(/C=C/C(=O)CC(=O)/C=C/c3ccc(OC(=O)Cc4c(C)n(C(=O)c5ccc(Cl)cc5)c5ccc(OC)cc45)c(OC)c3)cc1OC)c(C)n2C(=O)c1ccc(Cl)cc1 | > 30 µM | 10% | – |
| COc1cc(/C=C/C(=O)CC(=O)/C=C/c2ccc(OC(=O)c3cc(-c4ccc(F)cc4F)ccc3O)c(OC)c2)ccc1OC(=O)c1cc(-c2ccc(F)cc2F)ccc1O | > 30 µM | 85% | – |
| COc1cc(/C=C/C(=O)CC(=O)/C=C/c2ccc(OC(=O)C(C)c3ccc(CC(C)C)cc3)c(OC)c2)ccc1OC(=O)C(C)c1ccc(CC(C)C)cc1 (stereo unspecified) | 7.36 µM | – | – |
| COc1cc(/C=C/C(=O)CC(=O)/C=C/c2ccc(O)c(OC)c2)ccc1O [CURCUMIN] | 22.9 µM | – | – |
| COc1cc(/C=C/C(=O)CC(=O)/C=C/c2ccc(OC(=O)CCc3nc(-c4ccccc4)c(-c4ccccc4)o3)c(OC)c2)ccc1OC(=O)CCc1nc(-c2ccccc2)c(-c2ccccc2)o1 | > 30 µM | 10% | – |
| COc1cc(/C=C/C(=O)CC(=O)/C=C/c2ccc(OC(=O)c3ccccc3Nc3cccc(C(F)(F)F)c3)c(OC)c2)ccc1OC(=O)c1ccccc1Nc1cccc(C(F)(F)F)c1 | 12.9 µM | 10% | – |
| COc1cc(/C=C/C(=O)CC(=O)/C=C/c2ccc(OC(=O)c3ccccc3OC(C)=O)c(OC)c2)ccc1OC(=O)c1ccccc1OC(C)=O | > 30 µM | 87.8% | – |
| COc1cc(/C=C/C(=O)CC(=O)/C=C/c2ccc(OC(=O)Cc3ccccc3Nc3c(Cl)cccc3Cl)c(OC)c2)ccc1O | > 30 µM | 10% | – |
| COc1cc(/C=C/C(=O)CC(=O)/C=C/c2ccc(OC(=O)c3ccccc3O)c(OC)c2)ccc1O | > 30 µM | 91.8% | inhibition (Mus musculus [7]): Active; inhibition (Mus musculus [8]): Active; inhibition (Mus musculus [9]): Active; inhibition (Mus musculus [4]): Active; inhibition (Mus musculus [5]): Active; inhibition (Mus musculus [6]): Active |
| COc1cc(/C=C/C(=O)CC(=O)/C=C/c2ccc(OC(=O)c3ccccc3Nc3cccc(C)c3C)c(OC)c2)ccc1OC(=O)c1ccccc1Nc1cccc(C)c1C | > 30 µM | 10% | – |
| COc1cc(/C=C/C(=O)CC(=O)/C=C/c2ccc(OC(=O)C(C)c3cccc(C(=O)c4ccccc4)c3)c(OC)c2)ccc1OC(=O)C(C)c1cccc(C(=O)c2ccccc2)c1 (stereo unspecified) | > 30 µM | 10% | – |
| COc1cc(/C=C/C(=O)CC(=O)/C=C/c2ccc(OC(=O)c3ccccc3Nc3cccc(Cl)c3C)c(OC)c2)ccc1O | 9.2 µM | 85% | – |
